From paper PMC4550085 (Chemical communications (Cambridge, England), 2015)

Legend:
HeLa cells [1] = assay: FACS analysis of total cellular uptake of Rho-labelled CPPs; type: cell-based; settings: for Total cellular uptake (MFI^Rho, %): relative to Tat (100%), 5 µM Rho-labelled peptide, 2 h
How it was run: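 Total uptake: HeLa cells were treated for 2 h with 5 µM rhodamine-labelled peptide and analysed by FACS with excitation at 561 nm. MFI was background-subtracted. Values are relative to the Tat conjugate (100%) and are mean ± SD of three independent experiments.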

HeLa cells [2] = assay: FACS analysis of cytosolic delivery of NF-labelled CPPs; type: cell-based; settings: 2 h; for Cytosolic delivery (MFI^NF, %): relative to Tat (100%), 5 µM NF-labelled peptide; for cytosolic delivery efficiency relative to Tat: 5 µM NF-labelled peptides
How it was run: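 HeLa cells were exposed for 2 h to 5 µM naphthofluorescein-labelled peptide and analysed by FACS with excitation at 633 nm. Background fluorescence was subtracted from the mean fluorescence intensity (MFI). Values are relative to the Tat conjugate (100%) and are mean ± SD of three independent experiments.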

HeLa cells [3] = assay: Endosomal escape efficiency calculated from NF and Rho MFI; type: cell-based; settings: for Endosomal escape efficiency (γ, %): relative to Tat (100%), calculated from MFI^NF/MFI^Rho; for endosomal escape efficiency relative to Tat: γ=(MFI NF/MFI Rho)/(MFI Tat NF/MFI Tat Rho), HeLa cells, 5 µM
HeLa cells [4] = assay: Live-cell confocal microscopy of labelled CPPs; type: cell-based; settings: 5 µM for 2 h
[5] = pH titration of fluorescence intensity of the dyes and CPP-dye adducts; type: physicochemical
HeLa cells [6] = assay: MTT cytotoxicity assay; type: cell-based; settings: up to 25 µM concentration
[7] = cited from earlier work
[8] = previously shown; cited from earlier work

| Substance | Total cellular uptake (MFI^Rho, %) (HeLa cells [1]) [%] | Cytosolic delivery (MFI^NF, %) (HeLa cells [2]) [%] | Endosomal escape efficiency (γ, %) (HeLa cells [3]) [%] | intracellular fluorescence pattern (HeLa cells [4]) | pH profile of CPP-dye adduct compared with the unmodified dye ([5]; dye attached to the glutamine side chain of cFΦR4, pH titration) | total cellular uptake relative to Tat (HeLa cells [1]; 5 µM Rho-labelled peptides) [fold] | cytosolic delivery efficiency relative to Tat (HeLa cells [2]) | endosomal escape efficiency relative to Tat (HeLa cells [3]) [fold] | cytotoxicity, MTT assay (HeLa cells [6]) | cytosolic delivery efficiency relative to Tat, pCAP-based assay [7] [fold] | cytosolic delivery efficiency relative to Tat and R9 [8] | change in fluorescence intensity with pH ([5]; pH range of 5–10, Ex/Em 545/590 nm) |
| --- | --- | --- | --- | --- | --- | --- | --- | --- | --- | --- | --- | --- |
| YGRKKRRQRRR [Tat] | 100 | 100 | 100 | diffuse fluorescence in both cytoplasmic and nuclear regions | – | – | – | – | – | – | – | – |
| cyclo(FΦRRRRQ) (head to tail) [cFΦR4] | – | 1006 | 433 | – | essentially identical pH profiles | 2.3 | ~ 10 fold | 4.3 | Neither peptide showed any significant toxicity | 12 | 4–12 fold | – |
| nonaarginine [R9] | 114 | 197 | 173 | diffuse fluorescence in both cytoplasmic and nuclear regions | – | – | ~ 2 fold | 1.7 | – | 3 | – | – |
| rhodamine | – | – | – | – | – | – | – | – | – | – | – | no significant change in fluorescence intensity |
